Measured values taken from article PMC7668563 (International journal of molecular biology (Edmond, Okla.), 2020).

Legend:
[1] = target: T1, apo-human transferrin (apo-hTf) (Homo sapiens, UniProt P02787); assay: Thermodynamic parameters of apo-hTf complex formation; type: binding
How it was run: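 Ksv values were obtained from apo-hTf fluorescence quenching at pH 7.4 at 296, 303, 310 and 317 K. ΔH°, ΔS° and ΔG° were derived from linear regression of ln(Ksv) vs 1/T (Van't Hoff equation).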

[2] = target: T1, apo-human transferrin (apo-hTf); assay: Fluorescence resonance energy transfer; type: binding
How it was run: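 Emission spectrum of 1.0×10−5 mol L−1 apo-hTf and absorption spectrum of 1.0×10−5 mol L−1 test compound were recorded in 20 mM Tris-HCl pH 7.4 at room temperature, 260–450 nm, and their spectral overlap determined. E was calculated from apo-hTf fluorescence without and with equimolar test compound. R0 and donor–acceptor distance r came from Förster equations.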

[3] = tested on: human colorectal adenocarcinoma cell line, HT-29; conditions: read-out: IC50 (±SD), HT-29, ref 19; cited from earlier work
[4] = target: T1, apo-human transferrin (apo-hTf); assay: Far-UV circular dichroism titration of apo-hTf, secondary structure content
How it was run: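 Apo-hTf (4.0×10−7 mol L−1) in 2 mM Tris-HCl pH 7.4 was titrated with a 1.0×10−3 mol L−1 stock of test compound in Tris-HCl/2% DMSO, to final 0–2.4×10−6 mol L−1. Far-UV CD was recorded from 190–250 nm under nitrogen in a 1.0 cm cell: six scans at 100 nm/min. Baseline was buffer ± DMSO at room temperature. α-Helix was derived from MRE at 208 nm; β-sheet and random coil by the CD-RRG method.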

[5] = tested on: human breast adenocarcinoma cell line, MCF-7; conditions: read-out: IC50 (±SD), MCF-7, ref 19; cited from earlier work
[6] = target: T1, apo-human transferrin (apo-hTf); assay: UV-Vis absorbance titration of apo-hTf; type: binding
[7] = target: T1, apo-human transferrin (apo-hTf); assay: Fluorescence quenching of apo-hTf; type: binding; conditions: for biomolecular quenching rate constant kq: kq=Ksv/τ0; for Stern-Volmer quenching constant Ksv / number of binding sites n: pH 7.4; for quenching association constant Ka: pH 7.4, modified Stern-Volmer
How it was run: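 Intrinsic fluorescence of apo-hTf in Tris-HCl pH 7.4 was titrated with test compound (Tris-HCl/2% DMSO). Conditions: excitation 280 nm, emission 290–500 nm, slits 10/5 nm, 1.0 cm quartz cell, at 296, 303, 310 and 317 K, triplicate titrations. Intensities were corrected for inner filter effect using absorbances at excitation and emission wavelengths. Ksv came from Stern-Volmer plots of F0/F vs [Q]; kq = Ksv/τ0 (τ0 ~1.0×10−8); Ka and n came from the modified Stern-Volmer equation.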

T1 sequence (P02787 20-698): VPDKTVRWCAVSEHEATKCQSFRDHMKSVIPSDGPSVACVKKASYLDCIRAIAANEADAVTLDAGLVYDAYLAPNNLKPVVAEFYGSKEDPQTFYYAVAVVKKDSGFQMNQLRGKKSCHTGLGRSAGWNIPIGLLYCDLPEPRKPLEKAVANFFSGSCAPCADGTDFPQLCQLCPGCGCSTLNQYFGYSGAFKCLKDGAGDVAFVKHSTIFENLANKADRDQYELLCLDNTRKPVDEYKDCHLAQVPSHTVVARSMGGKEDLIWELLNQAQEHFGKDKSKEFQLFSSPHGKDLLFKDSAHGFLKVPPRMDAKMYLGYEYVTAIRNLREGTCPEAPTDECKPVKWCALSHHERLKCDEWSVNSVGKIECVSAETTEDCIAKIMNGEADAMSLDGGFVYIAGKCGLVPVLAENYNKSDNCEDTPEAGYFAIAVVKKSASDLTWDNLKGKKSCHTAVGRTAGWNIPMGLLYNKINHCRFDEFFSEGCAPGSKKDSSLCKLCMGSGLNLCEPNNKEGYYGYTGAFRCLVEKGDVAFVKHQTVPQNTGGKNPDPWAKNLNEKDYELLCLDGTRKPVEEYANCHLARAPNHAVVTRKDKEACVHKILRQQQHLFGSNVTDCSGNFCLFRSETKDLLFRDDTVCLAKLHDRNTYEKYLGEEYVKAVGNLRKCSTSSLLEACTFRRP

- ∆G° ([1]; 296 K): -4.343 kcal/mol
- ∆G° ([1]; 303 K): -4.498 kcal/mol
- ∆G° ([1]; 310 K): -4.653 kcal/mol
- ∆G° ([1]; 317 K): -4.809 kcal/mol
- ∆H° ([1]; pH 7.4, from Ksv at 296-317 K): 2.24 kcal/mol
- ∆S° ([1]; pH 7.4, from Ksv at 296-317 K): 93.12 J/mol K
- Förster critical energy transfer distance R0 ([2]; k^2=2/3, n=1.336, ØD=0.118): 4.53 nm
- binding distance r (donor-acceptor) ([2]; k^2=2/3, n=1.336, ØD=0.118): 6.05 nm
- efficiency of energy transfer E ([2]; room temperature, 1.0×10^−5 mol L^−1 each): 0.15
- other secondary structure content of apo-hTf ([4]; compound concentration 0.4 (M)): 18.3%
- random coil content of apo-hTf ([4]; compound concentration 0.4 (M)): 33.7%
- α-helix content of apo-hTf ([4]; compound concentration 0.4 (M)): 29.8%
- β-sheet content of apo-hTf ([4]; compound concentration 0.4 (M)): 18.2%
- other secondary structure content of apo-hTf ([4]; compound concentration 0.8 (M)): 18.4%
- random coil content of apo-hTf ([4]; compound concentration 0.8 (M)): 33.8%
- α-helix content of apo-hTf ([4]; compound concentration 0.8 (M)): 29.5%
- β-sheet content of apo-hTf ([4]; compound concentration 0.8 (M)): 18.3%
- other secondary structure content of apo-hTf ([4]; compound concentration 1.2 (M)): 18.6%
- random coil content of apo-hTf ([4]; compound concentration 1.2 (M)): 33.9%
- α-helix content of apo-hTf ([4]; compound concentration 1.2 (M)): 29.1%
- β-sheet content of apo-hTf ([4]; compound concentration 1.2 (M)): 18.4%
- other secondary structure content of apo-hTf ([4]; compound concentration 1.6 (M)): 19.1%
- random coil content of apo-hTf ([4]; compound concentration 1.6 (M)): 34.1%
- α-helix content of apo-hTf ([4]; compound concentration 1.6 (M)): 28.3%
- β-sheet content of apo-hTf ([4]; compound concentration 1.6 (M)): 18.5%
- other secondary structure content of apo-hTf ([4]; compound concentration 2 (M)): 19.2%
- random coil content of apo-hTf ([4]; compound concentration 2 (M)): 34.3%
- α-helix content of apo-hTf ([4]; compound concentration 2 (M)): 27.9%
- β-sheet content of apo-hTf ([4]; compound concentration 2 (M)): 18.6%
- other secondary structure content of apo-hTf ([4]; compound concentration 2.4 (M)): 19.4%
- random coil content of apo-hTf ([4]; compound concentration 2.4 (M)): 34.4%
- α-helix content of apo-hTf ([4]; compound concentration 2.4 (M)): 27.5%
- β-sheet content of apo-hTf ([4]; compound concentration 2.4 (M)): 18.7%
- Ka at 280 nm ([6]; absorbance at 280 nm): 2930 M⁻¹
- Ka at 361 nm ([6]; absorbance at 361 nm): 2980 M⁻¹
- Association constants, Ka, 280 nm ([6]; absorbance of apo-hTf at 280 nm, pH 7.4): 2.93 10^3 M^−1
- Association constants, Ka, 361 nm ([6]; absorbance of apo-hTf at 361 nm, pH 7.4): 2.98 10^3 M^−1
- biomolecular quenching rate constant kq ([7]; 296 K): 1.61e+11 M⁻¹ s⁻¹
- Stern-Volmer quenching constant Ksv ([7]; 296 K): 1610 M⁻¹
- number of binding sites n ([7]; 296 K): 1.16
- quenching association constant Ka ([7]; 296 K): 7800 M⁻¹
- biomolecular quenching rate constant kq ([7]; 303 K): 1.76e+11 M⁻¹ s⁻¹
- Stern-Volmer quenching constant Ksv ([7]; 303 K): 1760 M⁻¹
- number of binding sites n ([7]; 303 K): 1.13
- quenching association constant Ka ([7]; 303 K): 6000 M⁻¹
- biomolecular quenching rate constant kq ([7]; 310 K): 1.89e+11 M⁻¹ s⁻¹
- Stern-Volmer quenching constant Ksv ([7]; 310 K): 1890 M⁻¹
- number of binding sites n ([7]; 310 K): 1.08
- quenching association constant Ka ([7]; 310 K): 4200 M⁻¹
- biomolecular quenching rate constant kq ([7]; 317 K): 2.09e+11 M⁻¹ s⁻¹
- Stern-Volmer quenching constant Ksv ([7]; 317 K): 2090 M⁻¹
- number of binding sites n ([7]; 317 K): 1.04
- quenching association constant Ka ([7]; 317 K): 3200 M⁻¹
Compound: C1CCCC1.C1CCCC1.[Cl][W][Cl] [Cp2WCl2]
- IC50 [3]: 1000 µM
- IC50 [5]: 630 µM
